Values after ≈ are worked out from the molar mass of the structure shown.
Key:
[1] = tested on: MX1; test: In vivo antitumor activity was measured on MX-1 human mammary carcinoma cells. TWI%=tumor weight inhibition. Optimal dose 27 mg/kg/day.; type: functional
[2] = tested on: LoVo; test: In vitro cytotoxicity on human colon adenocarcinoma (LoVo ) tumor cell line.; type: functional, cell-based
[3] = tested on: LoVo/Dx (Homo sapiens); test: cells
[4] = tested on: P388; test: In vivo antitumor activity was measured on systemic P388 murine leukemia cells. Optimal dose 24 mg/kg/day.; type: functional, Mus musculus
How it was run: (§1)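 CD2F1 male mice given 10⁶ P388 leukemia cells iv (day 0); drug given iv on days 1, 4 and 7. Survival expressed as T/C% = median survival time of treated / median survival of controls × 100, reported at optimal dose (mg/kg/day) or maximum tested dose.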

[5] = tested on: LoVo; test: Resistance index measured as the ratio of IC50 of LoVo/Dx cell line to that of LoVo cell line.; type: functional, Homo sapiens
[6] = tested on: MX1; test: In vivo antitumor activity was measured on MX-1 human mammary carcinoma cells. TWI%=tumor weight inhibition. Optimal dose 60 mg/kg/day.; type: functional
[7] = tested on: P388; test: In vivo antitumor activity was measured on systemic P388 murine leukemia cells. Maximum tested dose 40 mg/kg/day.; type: functional, Mus musculus; how it was run: as §1
[8] = tested on: P388; test: In vivo antitumor activity was measured on systemic P388 murine leukemia cells. Maximum tested dose 20 mg/kg/day.; type: functional, Mus musculus; how it was run: as §1
[9] = tested on: P388; test: In vivo antitumor activity was measured on systemic P388 murine leukemia cells. Optimal dose at 40 mg/kg/day; type: functional, Mus musculus; how it was run: as §1
[10] = tested on: MX1; test: Antitumor activity was measured on MX-1 human mammary carcinoma cells. TWI%=tumor weight inhibition. Optimal dose at 40 mg/kg/day; type: functional
[11] = tested on: P388; test: In vivo antitumor activity was measured on systemic P388 murine leukemia cells. Optimal dose 3 mg/kg/day.; type: functional, Mus musculus; how it was run: as §1
[12] = tested on: MX1; test: In vivo antitumor activity was measured on MX-1 human mammary carcinoma cells. TWI%=tumor weight inhibition. Optimal dose 6 mg/kg/day.; type: functional
[13] = tested on: P388; test: In vivo antitumor activity was measured on systemic P388 murine leukemia cells. Optimal dose 4 mg/kg/day.; type: functional, Mus musculus; how it was run: as §1
[14] = tested on: MX1; test: In vivo antitumor activity was measured on MX-1 human mammary carcinoma cells. TWI%=tumor weight inhibition. Optimal dose 2 mg/kg/day.; type: functional
[15] = tested on: P388; test: In vivo antitumor activity was measured on systemic P388 murine leukemia cells. Optimal dose 7.5 mg/kg/day.; type: functional, Mus musculus; how it was run: as §1
[16] = tested on: MX1; test: In vivo antitumor activity was measured on MX-1 human mammary carcinoma cells. TWI%=tumor weight inhibition. Optimal dose 10 mg/kg/day.; type: functional
[17] = tested on: MX1; test: In vivo antitumor activity was measured on MX-1 human mammary carcinoma cells. TWI%=tumor weight inhibition. Optimal dose 9 mg/kg/day.; type: functional
[18] = tested on: MX1; test: In vivo antitumor activity was measured on MX-1 human mammary carcinoma cells. TWI%=tumor weight inhibition. Optimal dose 1.3 mg/kg/day.; type: functional
[19] = tested on: P388; test: In vivo antitumor activity was measured on systemic P388 murine leukemia cells. Optimal dose 13 mg/kg/day.; type: functional, Mus musculus; how it was run: as §1
[20] = tested on: MX1; test: In vivo antitumor activity was measured on MX-1 human mammary carcinoma cells. TWI%=tumor weight inhibition. Optimal dose 90 mg/kg/day.; type: functional
[21] = tested on: P388; test: In vivo antitumor activity was measured on systemic P388 murine leukemia cells. Maximum tested dose 18 mg/kg/day.; type: functional, Mus musculus; how it was run: as §1
[22] = tested on: MX1; test: In vivo antitumor activity was measured on MX-1 human mammary carcinoma cells. TWI%=tumor weight inhibition. Optimal dose 18 mg/kg/day.; type: functional
[23] = tested on: P388; test: In vivo antitumor activity was measured on systemic P388 murine leukemia cells. Optimal dose 6 mg/kg/day.; type: functional, Mus musculus; how it was run: as §1
[24] = tested on: P388; test: In vivo antitumor activity was measured on systemic P388 murine leukemia cells. Optimal dose 120 mg/kg/day.; type: functional, Mus musculus; how it was run: as §1
[25] = tested on: MX1; test: In vivo antitumor activity was measured on MX-1 human mammary carcinoma cells. TWI%=tumor weight inhibition. Optimal dose 130 mg/kg/day.; type: functional
[26] = tested on: MX1; test: In vivo antitumor activity was measured on MX-1 human mammary carcinoma cells. TWI%=tumor weight inhibition. Optimal dose 40 mg/kg/day.; type: functional
[27] = tested on: P388; test: In vivo antitumor activity was measured on systemic P388 murine leukemia cells. Optimal dose 1.5 mg/kg/day.; type: functional, Mus musculus; how it was run: as §1

SMILES	IC50 [3] [µg/mL]	IC50 [2] [µg/mL]	RI [5]	other results
NCCn1nc2c3c(c(NCCNCCO)ccc31)C(=O)c1ccncc1-2	> 100	1.63 (≈ 4.45 µM)	>61	TWI [1]: 62%; T/C [4]: 194%
CN(C)CCn1nc2c3c(c(NCCNS(C)(=O)=O)ccc31)C(=O)c1ccncc1-2	> 100	4.1 (≈ 9.57 µM)	>24	TWI [6]: 90%; T/C [8]: 111%
O=C1c2ccncc2-c2nn(CCNCCO)c3ccc(NCCNCCO)c1c23	> 100	4.5 (≈ 11 µM)	>22	T/C [9]: 165%; TWI [10]: 89%
CNCCNc1ccc2c3c(nn2CCN)-c2cnccc2C(=O)c13	10.2 (≈ 30.3 µM)	0.21 (≈ 0.624 µM)	49	T/C [11]: 153%; TWI [12]: 70%
CCN(CC)CCNc1ccc2c3c(nn2CCN(C)C)-c2cnccc2C(=O)c13	0.83 (≈ 2.04 µM)	0.37 (≈ 0.91 µM)	2.2	TWI [17]: 35%; T/C [13]: 175%
CN(C)CCn1nc2c3c(c(NCCN(CCO)CCO)ccc31)C(=O)c1ccncc1-2	> 100	2.13 (≈ 4.86 µM)	>47	TWI [20]: 97%; T/C [7]: 175%
CN(C)CCn1nc2c3c(c(NCCN4CCNCC4)ccc31)C(=O)c1ccncc1-2	> 100	4.83 (≈ 11.5 µM)	21	T/C [21]: 113%; TWI [22]: 14%
CN(C)CCn1nc2c3c(c(NCCN4CCOCC4)ccc31)C(=O)c1ccncc1-2	3.63 (≈ 8.63 µM)	1.35 (≈ 3.21 µM)	2.7	TWI [1]: 48%; T/C [4]: 256%
O=C1c2ccncc2-c2nn(CCNCCO)c3ccc(NCCN(CCO)CCO)c1c23	> 100	> 100		T/C [24]: 111%; TWI [25]: 45%
CN(C)CCn1nc2c3c(c(NCCO)ccc31)C(=O)c1ccncc1-2	13.6 (≈ 38.7 µM)	0.32 (≈ 0.911 µM)	42.5	T/C ([7]; in the assay text read “Maximum tested dose 12 mg/kg/day” for “Maximum tested dose 40 mg/kg/day”): 167%; TWI [26]: 97%
CNCCNc1ccc2c3c(nn2CCNC)-c2cnccc2C(=O)c13	3.14 (≈ 8.96 µM)	0.04 (≈ 0.114 µM)	78	T/C [27]: 167%

The next lines start with results.

IC50 [3] [µg/mL]	SMILES	IC50 [2] [µg/mL]	RI [5]	other results
> 100	CN(C)CCNCCNc1ccc2c3c(nn2CCN(C)C)-c2cnccc2C(=O)c13	3.2 (≈ 7.59 µM)	>31	TWI [6]: 25%; T/C [7]: 133%
1 (≈ 2.64 µM)	CN(C)CCNc1ccc2c3c(nn2CCN(C)C)-c2cnccc2C(=O)c13	0.35 (≈ 0.925 µM)	2.8	T/C [13]: 381%; TWI [14]: 56%
90 (≈ 220 µM)	CN(C)CCCn1nc2c3c(c(NCCNCCO)ccc31)C(=O)c1ccncc1-2	0.3 (≈ 0.734 µM)	300	T/C [15]: 166%; TWI [16]: 98%
3.78 (≈ 10.4 µM)	CNCCNc1ccc2c3c(nn2CCN(C)C)-c2cnccc2C(=O)c13	0.03 (≈ 0.0823 µM)	126	TWI [18]: 68%; T/C [19]: 262%
41.2 (≈ 104 µM)	CN(C)CCn1nc2c3c(c(NCCNCCO)ccc31)C(=O)c1ccncc1-2	0.2 (≈ 0.507 µM)	206	TWI [17]: 99%; T/C [23]: 194%

Reference: ChEMBL document CHEMBL1131450, “Synthesis and antitumor evaluation of 2,5-disubstituted-indazolo[4, 3-gh]isoquinolin-6(2H)-ones (9-aza-anthrapyrazoles)” (J Med Chem, 1998)
